The source made the active and inactive calls. The calls are words filed in the database; no cut-off is given here.

Assay [1] concerns Plasmodium falciparum. Nature of the assay: Antiplasmodial activity against Plasmodium falciparum F32-Tanzania assessed as inhibition of parasite growth at 0.1 uM treated for 96 hrs. It counts as functional, organism-based. The gist of the method: (§1)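 Sorbitol-synchronized ring cultures (5% parasitemia, 2.5% hematocrit) in O+ human RBCs, RPMI with 5% human serum, 37°C, 5% CO2. Medium was swapped for artemisinin-containing medium for 48 or 96 h, then washed out and culture resumed drug-free. Parasitemia was tracked to record days to reach 5%; cultures with no parasites by day 21 were scored as no recovery. Runs were done at least three times, except 48 h/70 μM and the 96 h conditions, which were done once.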

The test system of assay [2] is Plasmodium falciparum. Kind of assay: Antiplasmodial activity against artemisinin-tolerant Plasmodium falciparum F32-Tanzania assessed as time required to reach 5% parasitaemia at 0.1 uM treated for 96 hrs. It counts as functional. The gist of the method: as §1
The subject of assay [3] is Plasmodium falciparum. Nature of the assay: Antiplasmodial activity against Plasmodium falciparum F32-Tanzania assessed as inhibition of parasite growth at 1 uM treated for 96 hrs. It counts as functional, organism-based. In a few lines: as §1
In assay [4] the test system is Plasmodium falciparum. Nature of the assay: Antiplasmodial activity against artemisinin-tolerant Plasmodium falciparum F32-Tanzania assessed as time required to reach 5% parasitaemia at 1 uM treated for 96 hrs. It counts as functional. In a few lines: as §1
The subject of assay [5] is Plasmodium falciparum. Kind of assay: Antiplasmodial activity against artemisinin-tolerant Plasmodium falciparum F32-Tanzania assessed as parasitaemia at 9 uM after 48 hrs by rhodamine 123 staining. Format: functional. In a few lines:
(§2)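 Infected RBCs were stained with R123 (1 μg/ml in RPMI, 37°C, 5 min), washed, and incubated 30 min under culture conditions. Nuclei were counterstained with DAPI (1 μg/ml, 37°C, 20 min). Thin smears were read the same day by epifluorescence; R123-positive (polarized mitochondria) parasites were scored as viable.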

Assay [6] has as its system Plasmodium falciparum. Kind of assay: Antiplasmodial activity against artemisinin-tolerant Plasmodium falciparum F32-Tanzania assessed as decrease in appearance of late trophozoites at 9 uM after 24 hrs by rhodamine 123 staining. It counts as functional, organism-based. In a few lines:
as §2

Assay [7] relates to Plasmodium falciparum. Nature of the assay: Antiplasmodial activity against artemisinin-tolerant Plasmodium falciparum F32-Tanzania assessed as decrease in appearance of late trophozoites at 9 uM after 48 hrs by rhodamine 123 staining. It counts as functional, organism-based. The gist of the method:
as §2

For assay [8], the system named is Plasmodium falciparum. Nature of the assay: Antiplasmodial activity against artemisinin-tolerant Plasmodium falciparum F32-Tanzania assessed as decrease in occurrence of normal parasite cell cycle at 9 uM measured after 24 to 30 hrs of drug removal by rhodamine 123 staining. It counts as functional, organism-based. In a few lines:
as §2

Assay [9] deals with Plasmodium falciparum. Kind of assay: Antiplasmodial activity against artemisinin-tolerant Plasmodium falciparum F32-Tanzania assessed as decrease in appearance of late trophozoites at 9 uM measured after 24 to 30 hrs of drug removal by rhodamine 123 staining. It counts as functional, organism-based. In a few lines:
as §2

For assay [10], the system named is Plasmodium falciparum. Nature of the assay: Antiplasmodial activity against artemisinin-tolerant Plasmodium falciparum F32-Tanzania assessed as decrease in appearance of late schizonts at 9 uM measured after 24 to 30 hrs of drug removal by rhodamine 123 staining. Format: functional, organism-based. In a few lines:
as §2

Assay [11] has as its system Plasmodium falciparum. Kind of assay: Antiplasmodial activity Plasmodium falciparum F32-Tanzania assessed as decrease in appearance of parasite quiescent rings at 9 uM after 48 hrs by rhodamine 123 staining. Format: functional, organism-based. In a few lines: as §2
Assay [12] has as its system Plasmodium falciparum. Nature of the assay: Antiplasmodial activity Plasmodium falciparum F32-Tanzania assessed as decrease in appearance of mature parasite forms at 9 uM measured after 24 to 30 hrs of drug removal by rhodamine 123 staining. It counts as functional, organism-based. The gist of the method: as §2
For assay [13], the system named is Plasmodium falciparum. Nature of the assay: Antiplasmodial activity against artemisinin-tolerant Plasmodium falciparum F32-Tanzania assessed as decrease in appearance of late-stage parasites at 9 uM after 24 hrs by FACS analysis. It counts as functional, organism-based. The gist of the method:
(§3)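 Samples were stained with DAPI (1 μg/ml) and analysed immediately by flow cytometry (400,000 events). Gates were calibrated with uninfected RBCs, sorbitol-synchronized rings, and magnetically isolated trophozoites and schizonts.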
(In general: Flow cytometry measures light scatter and fluorescence of single cells or particles in a stream.)

The test system of assay [14] is Plasmodium falciparum. Nature of the assay: Antiplasmodial activity against artemisinin-tolerant Plasmodium falciparum F32-Tanzania assessed as decrease in appearance of late-stage parasites at 9 uM after 48 hrs by FACS analysis. Format: functional, organism-based. The gist of the method: as §3
Assay [15] deals with Plasmodium falciparum. Kind of assay: Antiplasmodial activity against artemisinin-tolerant Plasmodium falciparum F32-Tanzania assessed as decrease in appearance of late-stage parasites at 9 uM measured after 24 hrs of drug removal by FACS analysis. It counts as functional, organism-based. In a few lines:
as §3

Assay [16] has as its system Plasmodium falciparum. Nature of the assay: Antiplasmodial activity against artemisinin-tolerant Plasmodium falciparum F32-Tanzania assessed as inhibition of parasite growth at 9 uM after 48 hrs by FACS analysis in presence of sorbitol. Format: functional, organism-based.
In assay [17] the test system is Plasmodium falciparum. Kind of assay: Antiplasmodial activity against artemisinin-tolerant Plasmodium falciparum F32-Tanzania assessed as inhibition of parasite growth at 9 uM measured after 24 to 30 hrs of drug removal by FACS analysis in presence of sorbitol. Format: functional, organism-based.
The test system of assay [18] is Plasmodium falciparum. Nature of the assay: Antiplasmodial activity against artemisinin-tolerant Plasmodium falciparum F32-Tanzania assessed as decrease in parasite recovery time at 9 uM treated for 48 hrs in presence of 0.5 uM MDR1 inhibitor penfluridol. Format: functional, organism-based.
The subject of assay [19] is Plasmodium falciparum. Nature of the assay: Antiplasmodial activity against Plasmodium falciparum F32-Tanzania assessed as time required to reach 5% parasitaemia at 9 uM treated for 48 hrs. Format: functional. In a few lines:
as §1

The subject of assay [20] is Plasmodium falciparum. Nature of the assay: Antiplasmodial activity against artemisinin-tolerant Plasmodium falciparum F32-Tanzania assessed as time required to reach 5% parasitaemia at 9 uM treated for 48 hrs. Format: functional. In a few lines:
as §1

The test system of assay [21] is Plasmodium falciparum. Kind of assay: Antiplasmodial activity against Plasmodium falciparum F32-Tanzania assessed as time required to reach 5% parasitaemia at 18 uM treated for 48 hrs. Format: functional. In a few lines: as §1
Assay [22] has as its system Plasmodium falciparum. Kind of assay: Antiplasmodial activity against artemisinin-tolerant Plasmodium falciparum F32-Tanzania assessed as time required to reach 5% parasitaemia at 18 uM treated for 48 hrs. Format: functional. The gist of the method:
as §1

Assay [23] relates to Plasmodium falciparum. Nature of the assay: Antiplasmodial activity against Plasmodium falciparum F32-Tanzania assessed as inhibition of parasite growth at 35 uM treated for 48 hrs. It counts as functional, organism-based. In a few lines:
as §1

For assay [24], the system named is Plasmodium falciparum. Kind of assay: Antiplasmodial activity against artemisinin-tolerant Plasmodium falciparum F32-Tanzania assessed as time required to reach 5% parasitaemia at 35 uM treated for 48 hrs. Format: functional. The gist of the method: as §1
The subject of assay [25] is Plasmodium falciparum. Nature of the assay: Antiplasmodial activity against Plasmodium falciparum F32-Tanzania assessed as inhibition of parasite growth at 70 uM treated for 48 hrs. It counts as functional, organism-based. The gist of the method:
as §1

For assay [26], the system named is Plasmodium falciparum. Nature of the assay: Antiplasmodial activity against artemisinin-tolerant Plasmodium falciparum F32-Tanzania assessed as time required to reach 5% parasitaemia at 70 uM treated for 48 hrs. It counts as functional. In a few lines:
as §1

Assay [27] concerns Plasmodium falciparum. Nature of the assay: Antiplasmodial activity against Plasmodium falciparum F32-Tanzania assessed as time required to reach 5% parasitaemia at 2.6 uM treated for 48 hrs. It counts as functional. The gist of the method:
(§4)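 Sorbitol-synchronized ring-stage cultures at 5% parasitemia and 2.5% hematocrit in human O+ erythrocytes, in RPMI with human serum at 37°C under 5% CO2. Drug-containing medium for 48 h, then RPMI wash and return to drug-free culture. Endpoint was days to reach 5% parasitemia, followed up to 21 days. Three or more independent experiments; mean ± SD.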

The test system of assay [28] is Plasmodium falciparum. Kind of assay: Antiplasmodial activity against artemisinin-tolerant Plasmodium falciparum F32-Tanzania assessed as time required to reach 5% parasitaemia at 2.6 uM treated for 48 hrs. Format: functional. The gist of the method:
as §4

Assay [29] has as its system Plasmodium falciparum. Kind of assay: Antiplasmodial activity against Plasmodium falciparum F32-Tanzania assessed as time required to reach 5% parasitaemia at 0.2 uM treated for 48 hrs. Format: functional. The gist of the method:
as §4

The subject of assay [30] is Plasmodium falciparum. Nature of the assay: Antiplasmodial activity against artemisinin-tolerant Plasmodium falciparum F32-Tanzania assessed as time required to reach 5% parasitaemia at 0.2 uM treated for 48 hrs. Format: functional. The gist of the method: as §4

As to `C[C@@H]1CC[C@H]2[C@@H](C)C(=O)O[C@@H]3O[C@@]4(C)CC[C@@H]1[C@]32OO4` [ARTEMISININ], the inhibition entry in assay [1], in assay [3], in assay [16], in assay [17], in assay [23] and in assay [25] was “Active” each time. Also, the Time in assay [2] is 15 days; in assay [4] it was 16 days; in assay [19], 16 days; in assay [20], 6 days; in assay [21], “<=17 day”; in assay [22] it was 7 days. The Time in assay [24] stood at 11 days; in assay [26], 17 days. In assay [5], the Activity came out at 0.1%. Further, the outcome in assay [6], in assay [7], in [11], in assay [12], in [13] and in assay [14] was Active. The outcome in assay [18] was Active. Also, the outcome in assay [8], in assay [9], in assay [10] and in assay [15] was inactive.

As to `C[C@H]1[C@H](OC(=O)CCC(=O)O)O[C@@H]2O[C@@]3(C)CC[C@H]4[C@H](C)CC[C@@H]1[C@@]24OO3` [ARTESUNATE], the Time worked out at 14 days in assay [27], 6 days in assay [28], 15 days in assay [19] and 8 days in assay [20].

Turning to `CCN(CC)CCCC(C)Nc1ccnc2cc(Cl)ccc12` (configuration not stated) [CHLOROQUINE], the Time in assay [29] and in assay [30] was 14 days each time.
